How the values were obtained:
[1] = tested on: human stem-cell-derived motor neurons carrying the ALS-causing SOD1^A4V mutation; assay: Motor neuron CPA survival assay, SOD1^A4V ALS motor neurons; conditions: for maximum efficacy compared with compound 1 / neuroprotection in CPA survival assay / concentrations that completely blocked the effects of CPA treatment: CPA-treated SOD1^A4V motor neurons; for EC50: Homo sapiens, Neuron, 72 h, read-out: EC50 in motor neuron survival assay
[2] = tested on: JNK pathway; assay: Western blots of JNK pathway in CPA-treated motor neurons; format: cell-based, mouse; conditions: western blot, Fig. S2
Procedure, shortened: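 Day-6 embryoid bodies from mouse ES cells (HB9::GFP reporter, human SOD1 transgene; RA 1 μM + SAG 0.5 μM) were given CPA 10 μM plus test compound 0.5 μM for 4 h, then lysed in HEPES/Triton/SDS buffer. Immunoblots used phospho-JNK (Thr183/Tyr185), phospho-c-Jun (Ser63), phospho-MKK4 (Ser257), total proteins and cleaved caspase 3 at 1:1000, with GAPDH at 1:3000. Signals normalised to GAPDH, phospho to total, and expressed as % of CPA; n = 2 differentiations; unpaired two-tailed t-tests.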

[3] = tested on: mouse stem cell-derived motor neurons; conditions: CPA-treated; ref Thams et al., 2019; cited from earlier work
[4] = tested on: motor neurons differentiated from human induced pluripotent stem cells derived from a healthy patient; assay: Motor neuron CPA survival assay, healthy-patient iPSC-derived motor neurons; format: cell-based; conditions: for rescue of CPA toxicity / neuroprotection: CPA-treated healthy human motor neurons, 72 h; for concentrations toxic to motor neurons in the absence of CPA: without CPA

CN1CCN(Cc2ccc(-c3cnc4[nH]cc(-c5cccc6[nH]ncc56)c4c3)cc2)CC1 [7aa, 4-(5-(4-((4-Methylpiperazin-1-yl)methyl)phenyl)-1H-pyrrolo[2,3-b]pyridin-3-yl)-1H-indazole]
maximum efficacy compared with compound 1 [1]: greater maximum efficacy than compound 1 | EC50 [1]: < 220 nM

CN1CCN(Cc2ccc(-c3cnc4[nH]cc(-c5ccccc5)c4c3)cc2)CC1 [7ac, 5-(4-((4-Methylpiperazin-1-yl)methyl)phenyl)-3-phenyl-1H-pyrrolo[2,3-b]pyridine]
maximum efficacy compared with compound 1 [1]: greater maximum efficacy than compound 1

CNC(=O)Nc1cccc(-c2c[nH]c3ncc(-c4ccc(CN5CCN(C)CC5)cc4)cc23)c1 [7ak, 1-Methyl-3-(3-(5-(4-((4-methylpiperazin-1-yl)methyl)phenyl)-1H-pyrrolo[2,3-b]pyridin-3-yl)phenyl)urea]
maximum efficacy compared with compound 1 [1]: greater maximum efficacy than compound 1

COC(=O)Nc1cccc(-c2c[nH]c3ncc(-c4ccc(CN5CCN(C)CC5)cc4)cc23)c1 [7al, Methyl (3-(5-(4-((4-methylpiperazin-1-yl)methyl)phenyl)-1H-pyrrolo[2,3-b]pyridin-3-yl)phenyl)carbamate]
maximum efficacy compared with compound 1 [1]: greater maximum efficacy than compound 1

CNC(=O)Nc1ccc(-c2c[nH]c3ncc(-c4ccc(CN5CCN(C)CC5)cc4)cc23)cc1 [7am, 1-Methyl-3-(4-(5-(4-((4-methylpiperazin-1-yl)methyl)phenyl)-1H-pyrrolo[2,3-b]pyridin-3-yl)phenyl)urea]
maximum efficacy compared with compound 1 [1]: greater maximum efficacy than compound 1

CN1CCN(Cc2ccc(-c3cnc4[nH]cc(-c5cccc(NC(=O)NCc6ccco6)c5)c4c3)cc2)CC1 [7ay, 1-(Furan-2-ylmethyl)-3-(3-(5-(4-((4-methylpiperazin-1-yl)methyl)phenyl)-1H-pyrrolo[2,3-b]pyridin-3-yl)phenyl)urea]
neuroprotection in CPA survival assay [1]: completely ineffective

CN1CCN(Cc2ccc(-c3cnc4[nH]cc(-c5cccc6c5oc5ccccc56)c4c3)cc2)CC1 [7c, 3-(Dibenzo[b,d]furan-4-yl)-5-(4-((4-methylpiperazin-1-yl)methyl)phenyl)-1H-pyrrolo[2,3-b]pyridine]
neuroprotection in CPA survival assay [1]: completely ineffective

CN1CCN(Cc2ccc(-c3cnc4[nH]cc(-c5ccc(N)cc5)c4c3)cc2)CC1 [7e, 4-(5-(4-((4-Methylpiperazin-1-yl)methyl)phenyl)-1H-pyrrolo[2,3-b]pyridin-3-yl)aniline]
maximum efficacy compared with compound 1 [1]: greater maximum efficacy than compound 1

CN1CCN(Cc2ccc(-c3cnc4[nH]cc(-c5cccc(N)c5)c4c3)cc2)CC1 [7h, 3-(5-(4-((4-Methylpiperazin-1-yl)methyl)phenyl)-1H-pyrrolo[2,3-b]pyridin-3-yl)aniline]
maximum efficacy compared with compound 1 [1]: greater maximum efficacy than compound 1 | EC50 [1]: < 220 nM

Cc1cc(-c2c[nH]c3ncc(-c4ccc(CN5CCN(C)CC5)cc4)cc23)cnc1N [7l, 3-Methyl-5-(5-(4-((4-methylpiperazin-1-yl)methyl)phenyl)-1H-pyrrolo[2,3-b]pyridin-3-yl)pyridin-2-amine]
maximum efficacy compared with compound 1 [1]: greater maximum efficacy than compound 1 | EC50 [1]: < 220 nM

CN1CCN(Cc2ccc(-c3cnc4[nH]cc(-c5ccc(N)nc5)c4c3)cc2)CC1 [7m, 5-(5-(4-((4-Methylpiperazin-1-yl)methyl)phenyl)-1H-pyrrolo[2,3-b]pyridin-3-yl)pyridin-2-amine]
EC50 [1]: < 220 nM

CN1CCN(Cc2ccc(-c3cnc4[nH]cc(-c5cccc([N+](=O)[O-])c5)c4c3)cc2)CC1 [7p, 5-(4-((4-Methylpiperazin-1-yl)methyl)phenyl)-3-(3-nitrophenyl)-1H-pyrrolo[2,3-b]pyridine]
maximum efficacy compared with compound 1 [1]: greater maximum efficacy than compound 1

CN1CCN(Cc2ccc(-c3cnc4[nH]cc(-c5ccc6[nH]ncc6c5)c4c3)cc2)CC1 [7v, 5-(5-(4-((4-Methylpiperazin-1-yl)methyl)phenyl)-1H-pyrrolo[2,3-b]pyridin-3-yl)-1H-indazole]
maximum efficacy compared with compound 1 [1]: greater maximum efficacy than compound 1 | EC50 [1]: < 220 nM

CN1CCN(Cc2ccc(-c3cnc4[nH]cc(-c5cccc(F)c5)c4c3)cc2)CC1 [7y, 3-(3-Fluorophenyl)-5-(4-((4-methylpiperazin-1-yl)methyl)phenyl)-1H-pyrrolo[2,3-b]pyridine]
maximum efficacy compared with compound 1 [1]: greater maximum efficacy than compound 1

CN1CC2CCC(C1)N2Cc1ccc(-c2cnc3[nH]cc(-c4cccc(Cl)c4)c3c2)cc1 [12f, 3-(3-Chlorophenyl)-5-(4-((3-methyl-3,8-diazabicyclo[3.2.1]octan-8-yl)methyl)phenyl)-1H-pyrrolo[2,3-b]pyridine]
EC50 [1]: 110 nM | concentrations at which compound was toxic ([1]; motor neuron survival assay): above 0.3 μM

OCCN1CCN(Cc2ccc(-c3cnc4[nH]cc(-c5cccc(F)c5)c4c3)cc2)CC1 [12h, 2-(4-(4-(3-(3-Fluorophenyl)-1H-pyrrolo[2,3-b]pyridin-5-yl)benzyl)piperazin-1-yl)ethan-1-ol]
concentrations that completely blocked the effects of CPA treatment [1]: < 0.3 µM | inhibition of JNK pathway components [2]: effectively inhibit the same JNK pathway components as compound 1

O[C@@H]1CCN(Cc2ccc(-c3cnc4[nH]cc(-c5cccc(F)c5)c4c3)cc2)C1 [12i, (R)-1-(4-(3-(3-Fluorophenyl)-1H-pyrrolo[2,3-b]pyridin-5-yl)benzyl)pyrrolidin-3-ol]
concentrations that completely blocked the effects of CPA treatment [1]: < 0.3 µM | inhibition of JNK pathway components [2]: effectively inhibit the same JNK pathway components as compound 1

O[C@@H]1CCN(Cc2ccc(-c3cnc4[nH]cc(-c5cccc(Cl)c5)c4c3)cc2)C1 [12l, (R)-1-(4-(3-(3-Chlorophenyl)-1H-pyrrolo[2,3-b]pyridin-5-yl)benzyl)pyrrolidin-3-ol]
concentrations that completely blocked the effects of CPA treatment [1]: < 0.3 µM | inhibition of JNK pathway components [2]: effectively inhibit the same JNK pathway components as compound 1

Cn1c2ccccc2c2c3c(c4c5ccccc5n(CCC#N)c4c21)CNC3=O [Gö6976]
protection of motor neurons from ER stress [3]: protect motor neurons from ER stress

Cc1nc(Nc2cnn(C3CCNCC3)c2)nc2c1N(C)C(=O)c1cc3ccccc3cc1N2C [HTH 01–015]
rescue of CPA toxicity / neuroprotection [4]: did not rescue CPA toxicity | concentrations toxic to motor neurons in the absence of CPA [4]: above 2 μM

COC(=O)[C@@]1(O)C[C@H]2O[C@]1(C)n1c3ccccc3c3c4c(c5c6ccccc6n2c5c31)C(=O)NC4 [K252a]
protection of motor neurons from ER stress [3]: protect motor neurons from ER stress

Nc1ccc(-c2cnc(N)c(-c3ccc(Cl)cc3)c2)cn1 [PF-6260933]
rescue of CPA toxicity / neuroprotection [4]: neuroprotective

CCC(=O)Nc1cccc(Oc2nc(Nc3ccc(N4CCN(C)CC4)cc3OC)ncc2Cl)c1 [WZ4003]
rescue of CPA toxicity / neuroprotection [4]: did not rescue CPA toxicity | concentrations toxic to motor neurons in the absence of CPA [4]: above 2 μM

O=C1Cc2c([nH]c3ccc([N+](=O)[O-])cc23)-c2ccccc2N1 [alsterpaullone]
rescue of CPA toxicity / neuroprotection [4]: more potent than kenpaullone

O=C1Cc2c([nH]c3ccc(Br)cc23)-c2ccccc2N1 [kenpaullone]
protection of motor neurons from ER stress [3]: protect motor neurons from ER stress

Reference: paper PMC7253076 (Cell chemical biology, 2019)
